GSTO1 inh: GSTO1 inhibition, counter-screen for RBBP9 inhibitors. recombinant GSTO1, activity-based probe fluorescence polarization. inhibition, % at 5.96 µM. 1.1% of 300,000 active. AID 1974;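 active = inhibition above the campaign mean inhibition plus 3 SD, cut at about 35% in these data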;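 note: 0% = GSTO1-1 with DMSO and 100% = wells lacking GSTO1-1 enzyme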
Target sequence (P78417 whole entry, looked up): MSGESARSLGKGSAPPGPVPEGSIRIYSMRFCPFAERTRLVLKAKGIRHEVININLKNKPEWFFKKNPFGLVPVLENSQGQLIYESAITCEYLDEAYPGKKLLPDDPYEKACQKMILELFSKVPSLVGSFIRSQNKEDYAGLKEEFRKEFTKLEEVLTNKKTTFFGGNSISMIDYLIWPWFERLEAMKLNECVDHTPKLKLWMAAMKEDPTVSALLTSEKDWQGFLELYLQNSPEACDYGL
PRMT1 inh: inhibitors of human PRMT1. recombinant PRMT1, activity-based probe fluorescence polarization. inhibition, % at 2.79 µM. 1.3% of 370,000 active. AID 652257;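 active = inhibition above about 21% made by adding two undisclosed values, limit read from the data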
Target sequence (Q99873 whole entry, looked up): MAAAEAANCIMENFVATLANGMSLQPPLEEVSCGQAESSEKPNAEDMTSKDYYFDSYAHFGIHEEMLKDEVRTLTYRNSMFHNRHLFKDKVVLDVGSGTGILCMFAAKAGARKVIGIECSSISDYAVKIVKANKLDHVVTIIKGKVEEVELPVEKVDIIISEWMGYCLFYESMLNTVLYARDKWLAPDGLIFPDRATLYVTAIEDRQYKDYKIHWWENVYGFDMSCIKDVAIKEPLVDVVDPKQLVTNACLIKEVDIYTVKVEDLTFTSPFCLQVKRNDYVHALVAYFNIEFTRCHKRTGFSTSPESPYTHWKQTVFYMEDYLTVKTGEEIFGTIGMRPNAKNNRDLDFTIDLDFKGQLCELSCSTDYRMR
TDP2 absorb: blocks human TDP2 phosphodiesterase activity. recombinant TDP2, T5PNP hydrolysis, p-nitrophenol absorbance 415 nm. inhibition, % at 12.8 µM. 0.34% of 370,000 active;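 active = inhibition above the mean of all tested compounds plus 3 SD, set per campaign, cut at about 25% in these data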;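 note: 0% = DMSO with enzyme and 100% = buffer with substrate but no TDP2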
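Test system: human TDP2 enzyme; Input: 120 nM TDP2 per well; Buffer or medium: Mg2+-containing Tris-HCl buffer, pH 7.5; Reagent: 5 mM T5PNP; Dosing: 12.8 µM single point, 1% DMSO; Incubation: reaction 2 h, 37 °C; Detection: p-Nitrophenol epi absorbance; Read-out: % inhibition relative to enzyme-containing and enzyme-free wells; Replicates: single well per compound.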
eLon inh: inhibits E. coli Lon protease; purified E. coli Lon protease, fluorescence polarization; inhibition, % at 7.94 µM; 0.42% of 360,000 active; AID 602123; in the data active = inhibition above about 13%, passing the limit was not always enough;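 note: 0% = enzyme with probe and DMSO and 100% = no enzyme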
PAD4 FP inh: blocks human protein arginine deiminase 4 | 0.41% of 330,000 active | Q9UM07 | recombinant PAD4, RCA probe fluorescence polarization | inhibition, % at 6.36 µM | AID 485272;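 active = percent inhibition above a cutoff equal to the mean of all tested compounds plus 3 SD, cut at about 15% in these data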;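 note: 0% = PAD4 with RCA probe and DMSO and 100% = probe without PAD4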
The depositor's hits bear a star; i = inactive; . = not tested or not shown; + = active, no number. Hits are enriched below; roughly 2.5% of the tested compounds scored in any of these assays.

SMILES	GSTO1 inh	PRMT1 inh	TDP2 absorb	eLon inh	PAD4 FP inh
O=C(CNc1cccc2ccccc12)N/N=C/c1ccc[nH]1	1	2	-8	4	4
O=C(c1ccccc1)c1ccc(Oc2ccc([N+](=O)[O-])cc2[N+](=O)[O-])cc1	.	-2	6	-2	.
CSc1c(CN2CCN(C)CC2)c2ccccc2n1C	7	-3	6	-4	7
CCC(=O)N(Cc1ccco1)c1nc(C(=O)Nc2ccc(Cl)cc2)c(C)s1	-9	21*	-7	-2	-6
Cc1cccc(NC(=O)Nc2c(-c3ccc(C(F)(F)F)cc3)nc3ncccn23)c1	.	4	-3	.	.
CC(C)(C)NC(=O)C(c1cc2ccccc2o1)n1c(=O)c(-c2ccco2)nc2ccccc21 (stereo unspecified)	.	23*	-3	.	.
CCc1ccc(NC(=O)CNC(=O)Cn2ccc3ccccc3c2=O)cc1	9	-8	3	4	2
CC(O)C(O)C(O)C(O)C1NCCS1 (stereo unspecified)	3	20	-9	0	-4
CC1(c2cccc(Br)c2)NC(=O)N(CC(=O)Nc2ccc3c(c2)OCCO3)C1=O (stereo unspecified)	.	2	-7	5	-5
CCOC(=O)c1cc(C#N)c(SCC(N)=O)[nH]c1=O	36*	5	13	-9	-4
O=S1(=O)c2c(cccc2N2CCSCC2)Oc2ccccc2CN1Cc1cn(Cc2ccccc2C(F)(F)F)nn1	.	-2	-7	.	.
CC(C)NC(=O)C1(C)CN(S(C)(=O)=O)CC(=O)N1Cc1cccc(C(F)(F)F)c1 (stereo unspecified)	.	1	-9	.	.
CSc1nc(SCCO)c2sc3nc(-c4ccco4)c4c(c3c2n1)CC(C)(C)OC4	.	22*	12	5	.
CCOC(=O)c1cnc2c(C)cccc2c1NCc1ccco1	3	-1	6	0	-3
COc1cccc(CN2CCC2(C)C(=O)Nc2ccc(C)cc2)c1F (stereo unspecified)	.	-8	-11	-6	.
N#CCCN(C(=O)CSc1ccc2c(c1)OCCO2)c1ccccc1	10	22*	0	1	7
COc1ccc2cc(C(=O)N/N=C/c3sc4ccccc4c3O)ccc2c1	-10	25*	-20	i	-13
Cc1cc(Nc2ccc(O)cc2)ccc1N	.	.	.	.	35*
COc1ccc(CCNC(=O)CSC(=O)c2ccccc2)cc1OC	5	22*	3	-6	7
COc1cccc(-c2noc(Cn3nc(C)c([N+](=O)[O-])c3C)n2)c1	-3	23*	-1	4	1
O=C(c1ccccc1)c1cc(Cl)ccc1N1C(=O)C=CC1=O	.	91*	1	-1	.
Cc1cc2c(=Cc3ccc(N(C)C)cc3)c3ccccc3n2[n+]1C	.	4	6	-78	.
Cc1ccc(C2=C(CC(=O)O)C(=O)CC2)cc1	-1	0	8	2	-1
Cc1ccc(S(=O)(=O)/N=C(\Sc2ccccc2)c2ccccc2)cc1	-1	4	-1	-9	-1
COc1ccc(CCNC(=O)Nc2cccs2)c(OC)c1	-4	23*	-11	-13	1
SMILES	GSTO1 inh	PRMT1 inh	TDP2 absorb	eLon inh	PAD4 FP inh
C[C@H]1C2CC(OC(=O)Nc3cccc(C(F)(F)F)c3)C(C2)[C@H]2CCCCN21 (stereo partly specified)	.	0	9	.	.
CC(=O)c1ccc(NC(=O)CN2CCN(CC(=O)Nc3ccc(C(C)=O)cc3)CC2)cc1	.	-1	9	3	.
O=C1/C(=C/C=C/c2ccccc2)Oc2c1ccc(O)c2CN1CCN(CCO)CC1	5	21*	-13	-91	-2
C=C(C)Cn1c2ccc(NC(=O)CCOCC)cc2c(=O)n1C	.	-2	-10	-3	.
CC(=O)OCC1=C(C(=O)OC(C)(C)C)N2C(=O)[C@@H](NC(=O)Cc3ccccc3)[C@H]2SC1	.	8	-9	-2	.
CC(C)N1CC2=C(OC(N)=C(C#N)C2c2cccnc2)/C(=C/c2cccnc2)C1 (stereo unspecified)	6	2	-4	5	16*
Cn1c(=NC(=O)c2ccco2)sc2ccccc21	36*	3	6	-1	1
O=C(Nc1c(-c2ccccc2)[nH][nH]c1=O)c1ccc(-c2ccccc2)cc1	.	-1	6	.	.
C#CCN1CC(N(C)CCOC(=O)c2cc(C)cc(C)c2)CS1(=O)=O (stereo unspecified)	.	-2	-2	.	.
C[C@H]1COC2=C1C(=O)C(=O)c1c2ccc2c1CCCC2(C)C	68*	.	.	9	-10
O=C(O)Cc1ccc(-c2ccccc2-c2ccccc2)cc1	9	-4	-9	-3	1
C/C(=C\C(=O)c1ccc(Cl)cc1)Nc1ccc(N2CCOCC2)cc1	4	-1	20	2	-9
Cc1ccc(Nc2ccc(C(=O)O)cc2N)cc1	-2	24*	-14	.	-3
CC(C(C(=O)N1CCCCC1)N1CCCCC1)N1CCCCC1 (stereo unspecified)	.	-2	2	-1	.
CN(C)CCCN(C(=O)c1ccc(S(=O)(=O)N2CCc3ccccc32)cc1)c1nc2ccc(F)cc2s1	0	23*	9	1	2
C=C1C(=O)OC2CC1C(OC(C)=O)CC(C)=CCCC(C)=CCCC2(C)O (stereo unspecified)	.	-2	-2	0	.
Cc1ccc(CC2CC(=O)N(C(Cc3ccccc3)C(=O)O)C2=O)cc1 (stereo unspecified)	36*	4	0	9	-6
COc1ccc(N2C(=O)C(Cl)=C(Oc3cccc(OC)c3)C2=O)cc1	3	.	.	-1	-1
CC1=CC(C)(C)Nc2ccc(OC(=O)CN3C(=O)c4ccccc4C3=O)cc21	56*	-1	-6	-2	-5
Cc1ccc(C(=O)NCCN(C)C)c(C)c1	-1	2	-6	-3	-2
CC(COc1ccccc1)CN1CCC(C(O)(c2ccccc2)c2ccccc2)CC1 (stereo unspecified)	.	-1	-5	.	.
CCC(C)(C)n1nnnc1C(c1cc2cc(C)ccc2[nH]c1=O)N1CCCc2ccccc21 (stereo unspecified)	3	30*	-6	-6	-3
COC(=O)NC(NS(=O)(=O)c1ccccc1)(C(=O)OC)C(F)(F)F (stereo unspecified)	36*	-2	1	-6	-1
O=C(O)c1[nH]c2ccccc2c1C(c1c(F)cccc1Cl)c1c(C(=O)O)[nH]c2ccccc12	41*	2	6	1	-7
Cc1cc(N=Cc2c(O)n(-c3cccc(C(F)(F)F)c3)c(=O)c3ccccc23)no1	-1	-1	1	-18	-9
COC(=O)C1CN(Cc2ccccc2)CCS(=O)(=O)N1Cc1cn(Cc2cccc(Cl)c2)nn1 (stereo unspecified)	.	0	1	.	.

Screening results (PubChem)
